# Bioassay records: PubChem, Johns Hopkins Ion Channel Center
# KCNK3 block = human KCNK3 channel inhibition, primary screen | B-score at 10 µM | CHO-KCNK3 thallium flux, FluxOR fluorescence; active compounds read low | actives 0.84% (n = 340,000) | O14649;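 active means B-score under library mean minus 4 SD, starting fluorescence ratio at most library mean plus 5 SD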;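 further: more negative B-score means stronger inhibition of thallium flux through KCNK3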
# KCNK9 block = inhibitors of human KCNK9 two-pore domain potassium channel. HEK293 KCNK9, FluxOR thallium flux fluorescence; active compounds read low. AID 488922. actives 1.2% (n = 310,000). B-score at 10 µM;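 active means ratio B-score over 3 SD below the library mean, with starting fluorescence within 5 SD of its mean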;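 further: negative B-score means less thallium flux so channel inhibition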
# KCNQ1 block = inhibitors of human KCNQ1 potassium channel. B-score at 10 µM. CHO-K1 KCNQ1, FluxOR thallium flux fluorescence; active compounds read high. actives 1.3% (n = 310,000);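 active means compounds whose thallium flux B-score, printed positive for inhibition, exceeds three library SD while starting fluorescence stays within three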;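 further: channel opened by potassium depolarization with thallium stimulus after 20 min compound exposure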
# hERG rescue = hERG (human) protection from proarrhythmic block. CHO-hERG, FluxOR thallium flux, dofetilide IC70 present. actives 0.51% (n = 310,000). activation (rescue from dofetilide block), less the hit threshold, % at 10 µM. AID 1511;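 active means activation above the mean of controls blocked by dofetilide plus 5 SD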;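 further: thallium influx through hERG after potassium depolarization seen as dye fluorescence rise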
# Kir21 inh = Kir2.1 (mouse) channel inhibition; P35561; HEK293-Kir2.1, FluxOR thallium flux fluorescence; active compounds read low; B-score at 10 µM; actives 0.85% (n = 310,000); AID 1672;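 active means fluorescence ratio B-score at or below minus 3 SD of library scores, with starting-brightness B-score within 2 SD, cut at about -4.2 in these data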;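 further: channel flux triggered by added potassium and thallium sulfate stimulus; B-score of peak minus minimum fluorescence over baseline after thallium stimulus; more negative B-score means stronger Kir2.1 block with less thallium influx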
# KCNQ1 act = potentiators or activators of human KCNQ1 potassium channel; actives 0.35% (n = 310,000); P51787; CHO-K1 KCNQ1, thallium flux FluxOR fluorescence; active compounds read high; B-score at 10 µM;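 active means fluorescence ratio B-score, a plate-corrected score, at least three library SD, with initial intensity B-score within 5 SD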
#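 System: CHO-K1 cells stably expressing KCNQ1 / Medium: assay buffer for compound exposure, DMSO matched across wells / Reagent: thallium- and potassium-containing depolarizing buffer / Compound: one concentration, matched DMSO / Incubation: 20 min compound pretreatment at room temperature / Measured by: kinetic FluxOR fluorescence, 10 s baseline plus 110 s post-stimulus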
# The depositor's hits bear a star; i = inactive; . = no result given. Compounds with a hit are over-represented: about 3.7% of the library has one in this group of screens.
SMILES,KCNK3 block,KCNK9 block,KCNQ1 block,hERG rescue,Kir21 inh,KCNQ1 act
Cn1cc(CN2CCCC(CNC(=O)c3ccc4c(c3)OCO4)C2)c2ccccc21 (centres undefined),i,i,i,-7.0,-0.04,i
CSCC[C@H](N)C(=O)N1CCC(C(=O)N[C@H](C(=O)NCc2ccccc2F)C(C)C)CC1,i,i,i,-6.6,0.24,i
CCCCSCCCNC(=O)Nc1ccc(C)c(C)c1,i,i,i,-0.1,0.01,i
COc1ccccc1-c1nc2cc3ccccc3cc2nc1-c1ccccc1,i,i,9*,-6.5,-0.68,i
O=C(COc1ccccc1Cl)Nc1ccc(N2CCN(C(=O)c3ccccc3)CC2)cc1,i,i,i,-9.4,-1.39,i
Cc1ccc(/C([O-])=C(/C(=S)Nc2ccc(SC(F)F)cc2)[n+]2ccccc2)cc1[N+](=O)[O-],i,i,i,-29.2,-0.46,i
O=C(NC1CCN(Cc2ccccc2)C1)c1cc(COc2ccc(F)cc2F)on1 (centres undefined),i,i,i,-10.0,-4.41*,i
Cc1noc(C)c1COc1ccc(C(=O)OCC(=O)Nc2cccc(S(=O)(=O)N3CCOCC3)c2)cc1,i,i,i,-4.1,-0.58,i
O=C(NCc1ccccc1Cl)C1CCC(CNc2nc(=S)[nH]c3ccccc23)CC1 (centres undefined),i,i,i,5.6*,1.35,i
Cc1ccc(-n2cc(CN3CCN(c4ccccn4)CC3)c(-c3ccc(F)cc3)n2)cc1,i,i,6*,-14.9,1.2,i
COc1ccc(-c2nnc(Nc3nc4c(OC)cccc4s3)o2)cc1,i,i,i,11.7*,-0.01,50*
CCCCCCCNC(=O)c1ccc(N2CCC3(CC2)OCCO3)c([N+](=O)[O-])c1,i,-6.83*,i,-0.5,0.67,i
O=C(NCc1ccc(F)cc1)c1ccc(N2CCc3ccccc32)c([N+](=O)[O-])c1,i,i,i,-10.1,-5.39*,i
O=C(CSCc1ccccc1)NCCc1ccc(F)cc1,i,i,i,-6.0,0.94,i
COC(=O)c1ccc(NC(=O)Nc2ccc(F)cc2)cc1,i,i,6*,-13.1,0.01,i
Cc1nn(C(C)(C)C)c(C)c1/C=N/OC(=O)Nc1ccc(Cl)cc1,i,i,7*,-14.6,0.08,i
COc1cccc(/C=N/n2c(-c3n[nH]c4c3CCC4)n[nH]c2=S)c1OC,i,i,i,-0.7,0.88,i
COc1ccc(-c2cc(-c3ccc(C)cc3)nc(SCc3nnc(-c4ccccc4)o3)c2C#N)cc1OC,i,i,i,-1.1,-0.03,i
COc1cc(C(C[N+](=O)[O-])c2c(N)n(C)c(=O)n(C)c2=O)ccc1O (centres undefined),i,i,6*,-2.7,0.01,i
Cc1nn(C)c(C(=O)NNC(=S)Nc2ccc(F)cc2)c1[N+](=O)[O-],i,i,i,-10.0,0.74,i
COc1ccc(C(=O)C[n+]2cccc(C)c2C)cc1[N+](=O)[O-],i,i,i,-14.2,1.21,i
C=C(C)COc1ccc(-c2nc(N)ncc2Oc2ccc(OC)cc2)c(O)c1,i,i,i,-13.1,-0.31,i
COc1ccc(N2CCN(S(=O)(=O)c3ccc4c(c3)CCCC4)CC2)c([N+](=O)[O-])c1,i,i,7*,-13.7,1.15,i
Cc1nn(C)c(C(=O)NC(=S)Nc2ccc([N+](=O)[O-])cc2)c1Cl,i,i,i,43.1*,-0.49,34*
Cc1ccc2nc(Nc3nc(C)cc(-c4ccccc4)n3)[nH]c(=O)c2c1,i,i,i,-10.9,0.68,i
SMILES,KCNK3 block,KCNK9 block,KCNQ1 block,hERG rescue,Kir21 inh,KCNQ1 act
O=C(c1ccc(Cl)cc1)N1CCN=C1c1ccccc1,i,i,i,-10.4,-4.51*,i
CC[C@H](C)/C=C/C1=CC2=C(Cl)C(=O)[C@@]3(C)OC(=O)C(C(=O)[C@H](C)[C@@H](C)O)=C3C2=CO1,i,i,6*,-29.9,-0.61,i
Cc1nn2c(NCC(C)C)c3c(nc2c1-c1ccccc1)CCC3,i,i,i,-11.0,1.81,i
O=C(NC(=S)NC1CCCc2ccccc21)c1ccc(F)cc1 (centres undefined),i,i,i,-7.9,-0.62,9*
OC(c1ccccc1)(C1CCCCC1)C(CN1CCOCC1)c1ccccc1 (centres undefined),i,i,6*,-13.2,0.67,i
C=CCn1cccc(C(=O)Nc2ccc(OC)c(Cl)c2)c1=O,i,i,i,-7.0,0.7,i
